In publication PMC10580023 (RSC Advances, 2023):

Key:
Type in all cases: cell-based
[1] = tested on: RAW 264.7 cells; test: IL-6 secretion by ELISA in LPS-stimulated macrophages; conditions: pre-treatment 24 h, then LPS 1 μg mL^−1 for 4 h; ELISA of supernatant
Outline: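 RAW 264.7 macrophages (within passage 30) grown in DMEM with 10% FBS and 1% antibiotic-antimycotic at 37 °C, 5% CO2. Test compound at 25, 50 and 100 μM (legend: 0, 25, 50 μM) for 24 h, then LPS 1 μg mL⁻¹ for 4 h. Supernatant IL-6 measured by commercial ELISA kit. Three independent experiments, mean ± SD, compared with the LPS group.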

[2] = tested on: RAW 264.7 cells; test: Intracellular ROS by DCFH-DA probe in LPS-stimulated macrophages; conditions: Mus musculus, RAW264.7, read-out: ROS inhibition rate
Outline: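 RAW 264.7 macrophages (DMEM/10% FBS, 37 °C, 5% CO₂) pre-treated with test compound for 24 h, then stimulated with LPS 1 μg mL⁻¹ for 4 h. Cells harvested, loaded with DCFH-DA for 30 min at 37 °C in the dark, and washed three times with PBS. DCF fluorescence read on a multimode imaging reader and […]. Mean ± SD of three independent experiments.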

[3] = tested on: RAW 264.7 cells; test: TNF-α secretion by ELISA in LPS-stimulated macrophages; conditions: pre-treatment 24 h, then LPS 1 μg mL^−1 for 4 h; ELISA of supernatant
[4] = tested on: RAW 264.7 cells; test: CCK-8 cell viability
Outline: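 Mouse RAW 264.7 macrophages (passage ≤30) grown in DMEM with 10% FBS and 1% antibiotic-antimycotic at 37 °C under 5% CO₂. Seeded at 10⁵ per well and left overnight. Exposed to test compound at 0–200 μM for 24 h. Viability read with a CCK-8 kit as % cell viability; IC50 calculated by curve fitting. Mean ± SD of three independent experiments.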

SMILES	Prevention of LPS-induced IL-6 secretion [1]	inhibition at 50 µM [2] [%]	Prevention of LPS-induced TNF-α secretion [3]	inhibition at 25 µM [2] [%]	Cytotoxicity (in words) [4]
C=C(C[C@@H]1CCSc2ccc(OC)cc21)c1ccccc1 [3aw]	able to prevent LPS-induced IL-6 secretion	–	–	–	–
C=C(C[C@@H]1CCOc2ccccc21)c1ccccc1C [3am]	–	29	–	–	–
C=C(C[C@@H]1CCOc2ccccc21)c1ccc(Cl)cc1 [3al]	able to prevent LPS-induced IL-6 secretion	–	–	–	–
C=C(C[C@@H]1CCSc2ccccc21)c1ccccc1C [3bd]	–	52	–	–	–
C=C(C[C@@H]1CCOc2ccc(C)cc21)c1ccccc1 [3ac]	–	23	no effect	-24	–
C=C(C[C@@H]1CCSc2ccc(C)cc21)c1ccccc1 [3ax]	–	49	no effect	32	–
Cc1c(C)c2c(c(C)c1O)CCC(C)(C(=O)O)O2 (centres unmarked) [Trolox, reference compound]	–	20	–	-3	–
C=C(C[C@@H]1CCOc2ccccc21)c1ccc(C)cc1 [3aj]	able to prevent LPS-induced IL-6 secretion	–	–	–	little cytotoxicity
